Screening data (PubChem)
XiGFP reactiv = activators of X-chromosome reactivation in mouse fibroblasts; 360,000 tested, 0.055% active; XiGFP mouse fibroblasts, % GFP-positive cells imaging, 3 d; cells co-treated with 5-aza-dC sensitizer; scaled so ellipticine positive control = 100%; activation, % at 7.58 µM;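 active means mean normalized replicate activation at least 10% and every replicate at or above 10%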
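Schedule: 3 d treatment, 15 min room-temperature fixation; system: 68-5-11 XiGFP fibroblast line; buffer or medium: DMEM plus 5-aza-dC sensitizer; control set: ellipticine 6 µM positive control; compound: one concentration, pinned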
Myeloid diff MLP = myeloid differentiation induction; ER-HoxA9 myeloid progenitors, lysozyme-GFP differentiation, flow cytometry; calls only at 10 µM; 360,000 tested, 1% active;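 active means normalized GFP-positive differentiation at or above the plate's own cutoff, the solvent-only control mean plus 3 SD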;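 further: cells exposed to compound for four days before flow analysis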
ABCB6 inh MLPCN = human ABCB6 transporter inhibition | K562-ABCB6 porphyrin accumulation, flow cytometry, 1 h; hits give low values | fluorescence ratio to DMSO, % at 10 µM | 360,000 tested, 0.19% active | AID 602162;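 active means fluorescence ratio to DMSO below 75%, the collection mean minus 3 SD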;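 further: signal is porphyrin accumulated inside mitochondria; lower ratio means ABCB6 inhibition with less porphyrin fluorescence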
Target sequence (Q9NP58 whole entry, looked up): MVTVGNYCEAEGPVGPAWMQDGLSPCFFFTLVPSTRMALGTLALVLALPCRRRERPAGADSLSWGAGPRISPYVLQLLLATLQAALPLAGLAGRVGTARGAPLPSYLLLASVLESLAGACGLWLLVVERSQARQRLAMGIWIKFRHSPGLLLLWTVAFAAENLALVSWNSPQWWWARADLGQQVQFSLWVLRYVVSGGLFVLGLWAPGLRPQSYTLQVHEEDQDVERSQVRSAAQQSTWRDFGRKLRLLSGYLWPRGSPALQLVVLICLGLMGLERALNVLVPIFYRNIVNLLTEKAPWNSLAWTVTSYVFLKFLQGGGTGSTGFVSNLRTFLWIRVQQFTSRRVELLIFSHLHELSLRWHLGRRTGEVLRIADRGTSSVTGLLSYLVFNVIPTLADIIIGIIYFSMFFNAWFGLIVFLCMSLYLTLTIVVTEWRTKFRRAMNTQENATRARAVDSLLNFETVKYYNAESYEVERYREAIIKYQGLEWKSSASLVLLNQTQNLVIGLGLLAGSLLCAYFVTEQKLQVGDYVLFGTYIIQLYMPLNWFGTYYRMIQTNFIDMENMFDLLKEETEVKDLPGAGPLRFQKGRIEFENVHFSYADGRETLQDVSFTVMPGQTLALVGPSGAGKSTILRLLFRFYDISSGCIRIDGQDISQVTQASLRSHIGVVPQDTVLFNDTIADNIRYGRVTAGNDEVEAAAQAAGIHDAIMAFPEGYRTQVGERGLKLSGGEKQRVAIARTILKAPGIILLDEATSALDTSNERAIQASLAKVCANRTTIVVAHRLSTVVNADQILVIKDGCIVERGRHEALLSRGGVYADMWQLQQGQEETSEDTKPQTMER
Numbers stand for hits. The full list was thinned out, with hits kept by preference.

For Cc1noc(C)c1NC(=O)N(C)C[C@H]1OCCCC[C@@H](C)Oc2ccc(NC(=O)NC3CCCCC3)cc2C(=O)N([C@@H](C)CO)C[C@H]1C the results were XiGFP reactiv inactive.
For CCC(=O)N1CC2(C1)CN(Cc1cccc(OC)c1)[C@@H](CO)c1[nH]c3cc(OC)ccc3c12 the results were XiGFP reactiv inactive.
For O=C(COc1ccc([N+](=O)[O-])cc1)Nc1ccc2c(c1)nc1n2CCOC1 the results were XiGFP reactiv inactive, Myeloid diff MLP active and ABCB6 inh MLPCN inactive.
For CN1CCc2c(sc(NC(=O)c3ccc(S(=O)(=O)N4CCCCCC4)cc3)c2C(N)=O)C1 the results were Myeloid diff MLP active and ABCB6 inh MLPCN inactive.
Screening C[C@H]1C=C(C(=O)N2CCOCC2)O[C@@H](OCc2ccc(CO)cc2)C1 returned XiGFP reactiv inactive, Myeloid diff MLP active and ABCB6 inh MLPCN inactive.
Screening C[C@@H]1CN([C@H](C)CO)C(=O)c2cc(-c3cncnc3)cnc2O[C@@H]1CN(C)C(=O)Cc1cccnc1 returned XiGFP reactiv inactive.
`O=C(Nc1cccc(F)c1)N1CC(=O)N2[C@H](CO)[C@H](c3ccc(Br)cc3)[C@@H]2C1` gave XiGFP reactiv inactive.
Screening C[C@@H]1CN([C@@H](C)CO)C(=O)c2cc(-c3ccccc3F)cnc2O[C@@H]1CN(C)C(=O)C1CC1 returned XiGFP reactiv inactive.
For O=C(C1CCOCC1)N1CC(=O)N2[C@@H](CO)[C@H](c3ccc(C#Cc4cccc(F)c4)cc3)[C@@H]2C1 the results were XiGFP reactiv inactive.
`COc1ccccc1OCC(=O)/C=C1/N(C)c2ccccc2C1(C)C` gave XiGFP reactiv inactive, Myeloid diff MLP inactive and ABCB6 inh MLPCN inactive.
Screening COc1cc(C(=O)OCC(=O)Nc2ccccc2)cc2c1OCCO2 returned XiGFP reactiv inactive, Myeloid diff MLP inactive and ABCB6 inh MLPCN inactive.
Screening CN(C)CCCNC(=O)C[C@H]1CC[C@H]2[C@@H](COc3ccc(NC(=O)CN(C)C)cc3C(=O)N2C)O1 returned XiGFP reactiv inactive.
Screening Cc1ccc(S(=O)(=O)N(C)C[C@@H]2Oc3ccc(NC(=O)Nc4ccccc4)cc3CC(=O)N([C@@H](C)CO)C[C@@H]2C)cc1 returned XiGFP reactiv inactive.
`O=C(CSC1=NC2(CCCCC2)N=C1c1ccccc1)Nc1ccc2c(c1)OCCO2` gave XiGFP reactiv inactive, Myeloid diff MLP active and ABCB6 inh MLPCN inactive.
Screening NS(=O)(=O)c1ccc(NC2(C(=O)O)CCCC2)cc1 returned XiGFP reactiv inactive, Myeloid diff MLP active and ABCB6 inh MLPCN inactive.
Screening CC(=O)N(C)C[C@@H]1Oc2cc(C#Cc3ccccn3)ccc2S(=O)(=O)N([C@H](C)CO)C[C@@H]1C returned XiGFP reactiv inactive.
Screening COCC(=O)OCC(=O)N1N=C(c2ccc(Cl)cc2)CC1c1ccco1 (stereo not given) returned XiGFP reactiv inactive, Myeloid diff MLP inactive and ABCB6 inh MLPCN inactive.
For C[C@H](CO)N1C[C@H](C)[C@@H](CN(C)S(=O)(=O)c2cccs2)Oc2ccc(NC(=O)Cc3ccccc3)cc2CC1=O the results were XiGFP reactiv inactive.
Screening COC(=O)[C@H]1[C@H](CCc2ccccc2)NC(=O)N(Cc2ccccc2)[C@@H]1C returned XiGFP reactiv inactive, Myeloid diff MLP inactive and ABCB6 inh MLPCN inactive.
CC(C)[C@H](C)NC(=O)N(C)C[C@@H]1OCc2ccccc2-c2c(n(C)c3ccccc23)C(=O)N([C@H](C)CO)C[C@H]1C was read as XiGFP reactiv inactive.
Cc1cc(C)n(CC(O)Cn2c(C)c(C)c3ccccc32)n1 (stereo not given) was read as Myeloid diff MLP active and ABCB6 inh MLPCN inactive.
Screening CCN(c1ccccc1)S(=O)(=O)c1ccc(C(=O)Nc2cccc(NC(C)=O)c2)cc1 returned XiGFP reactiv inactive, Myeloid diff MLP inactive and ABCB6 inh MLPCN inactive.
CN(C)S(=O)(=O)c1ccc(N=Cc2c(C(F)(F)F)[nH]n(C)c2=O)cc1 was read as XiGFP reactiv inactive, Myeloid diff MLP active and ABCB6 inh MLPCN inactive.
Screening Cc1ccc(C)c(CSc2nnc(-c3cccs3)n2Cc2ccco2)c1 returned Myeloid diff MLP active and ABCB6 inh MLPCN inactive.
Screening COc1ccc(NC(=O)N(C)[C@H]2C[C@H]3c4[nH]c5ccc(-c6ccc(OC)cc6)cc5c4CCN3C[C@H]2[C@H](C)O)cc1 returned XiGFP reactiv inactive, Myeloid diff MLP inactive and ABCB6 inh MLPCN inactive.
Screening C[C@@H]1CN(C)C(=O)Cc2cc([N+](=O)[O-])ccc2O[C@@H]1CN(C)C(=O)OC(C)(C)C returned XiGFP reactiv inactive.
For CC1(C)C=C2C(=NN(c3ccccc3)C(N)=C2C#N)CO1 the results were XiGFP reactiv inactive, Myeloid diff MLP active and ABCB6 inh MLPCN inactive.
For COc1ccc(-c2c(C(=O)c3ccc(Br)cc3)[nH]c(N)c2C(=O)c2ccccc2)cc1OC the results were XiGFP reactiv inactive, Myeloid diff MLP active and ABCB6 inh MLPCN inactive.
O=C(C#Cc1ccccc1)c1cccc([N+](=O)[O-])c1 was read as Myeloid diff MLP inactive and ABCB6 inh MLPCN 71.
Screening C/C(=N/NC(=O)c1ccncc1)c1cc2ccc(O)cc2oc1=O returned XiGFP reactiv inactive, Myeloid diff MLP inactive and ABCB6 inh MLPCN inactive.
C=CCN1C(=O)/C(=C\C=C2\N(C)c3ccccc3C2(C)C)SC1=S was read as XiGFP reactiv inactive, Myeloid diff MLP active and ABCB6 inh MLPCN inactive.
Cc1noc(C)c1S(=O)(=O)Nc1ccc2c(c1)CC(=O)N([C@H](C)CO)C[C@H](C)[C@H](CN(C)C(=O)NC(C)C)O2 was read as XiGFP reactiv inactive.
Screening C/C(=N/NC(N)=S)c1cc2ccc(O)cc2oc1=O returned XiGFP reactiv inactive, Myeloid diff MLP active and ABCB6 inh MLPCN inactive.
`CCCC#Cc1ccc2c(c1)O[C@H](CN(C)C(C)=O)[C@H](C)CN([C@@H](C)CO)S2(=O)=O` gave XiGFP reactiv inactive.
For Cc1ccc(C(=O)CSc2nc3cc(S(=O)(=O)N4CCOCC4)ccc3o2)cc1 the results were Myeloid diff MLP inactive and ABCB6 inh MLPCN inactive.
Screening COC(=O)[C@H]1[C@H]2C[C@@H]3c4[nH]c5cc(OC)ccc5c4CCN3C[C@H]2C[C@@H](OC(=O)c2ccc(N)cc2)[C@@H]1OC returned XiGFP reactiv inactive, Myeloid diff MLP active and ABCB6 inh MLPCN inactive.
C[C@@H]1CN([C@H](C)CO)C(=O)c2cc(NC(=O)Cc3ccccc3)ccc2O[C@@H](C)CCCCO[C@H]1CN(C)S(=O)(=O)c1ccccc1 was read as XiGFP reactiv inactive.
`O=C(C1CCCN(S(=O)(=O)c2cccc3nonc23)C1)N1CCN(c2ccccc2Cl)CC1` (stereo not given) gave XiGFP reactiv inactive, Myeloid diff MLP inactive and ABCB6 inh MLPCN inactive.
Screening CC1(C)Cc2c(C#N)c(N)n(-c3ccccc3)c(=S)c2CO1 returned XiGFP reactiv inactive, Myeloid diff MLP inactive and ABCB6 inh MLPCN inactive.
`CSc1nc2ccccc2cc1/C=C(\C#N)c1ccccc1` gave ABCB6 inh MLPCN inactive.
C=CCN1CC(=O)N2Cc3[nH]c4ccccc4c3C[C@H]2C1=O was read as XiGFP reactiv inactive, Myeloid diff MLP active and ABCB6 inh MLPCN inactive.
CS(=O)(=O)c1ncc(Cl)c(C(=O)Nc2ccc(OC(F)F)cc2)n1 was read as Myeloid diff MLP inconclusive and ABCB6 inh MLPCN inactive.
CCC(=O)N1CC(=O)N2[C@H](CO)[C@H](c3ccc(C#Cc4cccc(OC)c4)cc3)[C@H]2C1 was read as XiGFP reactiv inactive.
For O=C(c1ccc(N2CN(C(=O)c3ccco3)c3nc4ccccc4nc32)cc1)N1CCOCC1 the results were Myeloid diff MLP active and ABCB6 inh MLPCN inactive.
